Test results from ChEMBL document CHEMBL1671756, “In vitro and in vivo antifungal susceptibilities of the Mucoralean fungus Cunninghamella” (2010).
Calls of active or inactive are those of the source. The rule behind the calls is not given here.

How the values were obtained:
[1] = tested on: Cunninghamella bertholletiae; experiment: Antifungal activity against Cunninghamella bertholletiae UTHSC 05-2275 infected in neutropenic OF1 mouse assessed as decreased fungal load in kidney at 0.8 mg/kg, iv qd administered 1 day post infection measured after 4 to 5 days relative to untreated control; assay type: functional, organism-based; parameters: dose 0.8 mg/kg
Outline: (§1)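 Neutropenic male OF1 mice (cyclophosphamide 200 mg/kg i.p. + 5-fluorouracil 150 mg/kg i.v., day −1) were infected i.v. with 1 × 10⁴ CFU. Ten mice per group were treated from day 1 and killed by CO₂ on day 5, or on day 4 if moribund. Half of each brain, lung and kidney was homogenized in 1 ml saline. Ten-fold dilutions were plated on PDA for 24 h at 35°C and counted as log₁₀ CFU/g.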

[2] = tested on: Cunninghamella bertholletiae; experiment: Antifungal activity against Cunninghamella bertholletiae UTHSC 04-2581 infected in neutropenic OF1 mouse assessed as decreased fungal load in kidney at 0.8 mg/kg, iv qd administered 1 day post infection measured after 4 to 5 days relative to untreated control; assay type: functional, organism-based; parameters: dose 0.8 mg/kg
Outline: (§2)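 Neutropenic male OF1 mice (cyclophosphamide 200 mg/kg i.p. plus 5-fluorouracil 150 mg/kg i.v., day −1) were given 1 × 10⁴ CFU sporangiospores i.v. in 0.2 ml saline. Treatment from 24 h: 0.8 mg/kg i.v. or oral doses once daily; 10 mice per group. Killed at day 5 (day 4 if moribund). About half of brain, lungs and kidneys homogenized in saline; 10-fold dilutions plated on PDA for 24 h at 35°C; log₁₀ CFU/g tissue.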

[3] = tested on: Cunninghamella bertholletiae; experiment: Antifungal activity against Cunninghamella bertholletiae UTHSC 05-2275 infected in neutropenic OF1 mouse assessed as decreased fungal load in lung at 0.8 mg/kg, iv qd administered 1 day post infection measured after 4 to 5 days relative to untreated control; assay type: functional, organism-based; parameters: dose 0.8 mg/kg; outline: as §1
[4] = tested on: Cunninghamella bertholletiae; experiment: Antifungal activity against Cunninghamella bertholletiae UTHSC 04-2581 infected in neutropenic OF1 mouse assessed as decreased fungal load in lung at 0.8 mg/kg, iv qd administered 1 day post infection measured after 4 to 5 days relative to untreated control; assay type: functional, organism-based; parameters: dose 0.8 mg/kg; outline: as §2
[5] = tested on: Cunninghamella bertholletiae; experiment: Antifungal activity against Cunninghamella bertholletiae UTHSC 05-2275 infected in neutropenic OF1 mouse assessed as increase in mouse survival rate at 0.8 mg/kg, iv qd administered 1 day after infection for 7 days relative to untreated control; assay type: functional, organism-based; parameters: dose 0.8 mg/kg
Outline: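 Male OF1 mice (~30 g) were made neutropenic with cyclophosphamide 200 mg/kg i.p. plus 5-fluorouracil 150 mg/kg i.v. 1 day before challenge. Challenge was 1 × 10⁴ CFU sporangiospores in 0.2 ml saline via the lateral tail vein. Mice got ceftazidime 5 mg/day s.c. on days 1–7. Dosing started 24 h post-challenge for 7 days. There were 10 mice/group, observed daily for 20 days. Kaplan-Meier analysis with log-rank test.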

[6] = tested on: Cunninghamella bertholletiae; experiment: Antifungal activity against Cunninghamella bertholletiae UTSCH 05-2275 infected in diabetic OF1 mouse assessed as decreased fungal load in brain at 40 mg/kg, po qd administered 1 day post infection measured after 4 to 5 days relative to untreated control; assay type: functional, organism-based; parameters: dose 40 mg/kg
Outline: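 Diabetic male OF1 mice (streptozocin 210 mg/kg i.p.; glucose above 250 mg/dl) were challenged i.v. with 1 × 10⁵ CFU sporangiospores. Oral once-daily dosing from day 1 for 7 days; 10 mice per group. Killed at day 5 (day 4 if moribund). About half of each organ homogenized in saline; serial 10-fold dilutions plated on PDA for 24 h at 35°C; log₁₀ CFU/g tissue.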

[7] = tested on: Cunninghamella bertholletiae; experiment: Antifungal activity against Cunninghamella bertholletiae UTHSC 04-2581 infected in neutropenic OF1 mouse assessed as increase in mouse survival rate at 60 mg/kg, po qd administered 1 day after infection for 7 days relative to untreated control; assay type: functional, organism-based; parameters: dose 60 mg/kg
Outline: (§3)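 Male OF1 mice, about 30 g, made neutropenic with cyclophosphamide 200 mg/kg i.p. plus 5-fluorouracil 150 mg/kg i.v. 1 day before challenge. Infected i.v. via the lateral tail vein with 1 × 10⁴ CFU of hemacytometer-counted sporangiospores in 0.2 ml saline. Ceftazidime 5 mg/day s.c. on days 1–7. Oral treatment started 24 h after challenge; 10 mice per group; checked daily for 20 days; Kaplan-Meier mean survival time, log-rank test.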

[8] = tested on: Cunninghamella bertholletiae; experiment: Antifungal activity against Cunninghamella bertholletiae UTHSC 05-2275 infected in neutropenic OF1 mouse assessed as increase in mouse survival rate at 25 mg/kg, po bid administered 1 day after infection for 7 days relative to untreated control
[9] = tested on: Cunninghamella bertholletiae; experiment: Antifungal activity against Cunninghamella bertholletiae UTHSC 06-1945 infected in neutropenic OF1 mouse assessed as decreased fungal load in brain at 60 mg/kg, po qd administered 1 day post infection measured after 4 to 5 days relative to untreated control; assay type: functional, organism-based; parameters: dose 60 mg/kg; outline: as §2
[10] = tested on: Cunninghamella bertholletiae; experiment: Antifungal activity against Cunninghamella bertholletiae UTHSC 05-2275 infected in neutropenic OF1 mouse assessed as increase in mouse survival rate at 40 mg/kg, po qd administered 1 day after infection for 7 days relative to untreated control; assay type: functional, organism-based; parameters: dose 40 mg/kg; outline: as §3
[11] = tested on: Cunninghamella bertholletiae; experiment: Antifungal activity against Cunninghamella bertholletiae UTHSC 05-2275 infected in diabetic OF1 mouse assessed as increase in mouse survival rate at 20 mg/kg, po qd administered 1 day after infection for 7 days relative to untreated control; assay type: functional, organism-based; parameters: dose 20 mg/kg
Outline: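 Male OF1 mice made diabetic with streptozocin 210 mg/kg i.p.; blood glucose above 250 mg/dl at day 10 required. Infected i.v. via the tail vein with 1 × 10⁵ CFU sporangiospores in 0.2 ml saline. Ceftazidime 5 mg/day s.c. on days 1–7. Oral once-daily treatment from day 1 for 7 days; 10 mice per group; followed for 20 days; Kaplan-Meier mean survival time, log-rank test.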

[12] = tested on: Cunninghamella bertholletiae; experiment: Antifungal activity against Cunninghamella bertholletiae UTHSC 05-2275 infected in neutropenic OF1 mouse assessed as decreased fungal load in brain at 60 mg/kg, po qd administered 1 day post infection measured after 4 to 5 days relative to untreated control; assay type: functional, organism-based; parameters: dose 60 mg/kg; outline: as §2
[13] = tested on: Cunninghamella bertholletiae; experiment: Antifungal activity against Cunninghamella bertholletiae UTSCH 05-2275 infected in diabetic OF1 mouse assessed as decreased fungal load in lung at 80 mg/kg, po qd administered 1 day post infection measured after 4 to 5 days relative to untreated control; assay type: functional, organism-based; parameters: dose 80 mg/kg
Outline: (§4)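 Male OF1 mice (mean 30 g) made diabetic with a single i.p. dose of streptozocin 210 mg/kg; blood glucose >250 mg/dl at day 10 qualified. Ceftazidime 5 mg/day s.c. given on days 1–7. Challenge by lateral tail vein with 1 × 10⁵ CFU sporangiospores in 0.2 ml saline. Oral dosing once daily for 7 days, starting 1 day after challenge. Untreated controls. Ten mice per group.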

[14] = tested on: Cunninghamella bertholletiae; experiment: Antifungal activity against Cunninghamella bertholletiae UTHSC 03-2241 infected in neutropenic OF1 mouse assessed as decreased fungal load in brain at 60 mg/kg, po qd administered 1 day post infection measured after 4 to 5 days relative to untreated control; assay type: functional, organism-based; parameters: dose 60 mg/kg; outline: as §2
[15] = tested on: Cunninghamella bertholletiae; experiment: Antifungal activity against Cunninghamella bertholletiae FMR-9598 infected in neutropenic OF1 mouse assessed as decreased fungal load in brain at 0.8 mg/kg, iv qd administered 1 day post infection measured after 4 to 5 days relative to untreated control; assay type: functional, organism-based; parameters: dose 0.8 mg/kg; outline: as §2
[16] = tested on: Cunninghamella bertholletiae; experiment: Antifungal activity against Cunninghamella bertholletiae UTSCH 05-2275 infected in diabetic OF1 mouse assessed as decreased fungal load in lung at 60 mg/kg, po qd administered 1 day post infection measured after 4 to 5 days relative to untreated control; assay type: functional, organism-based; parameters: dose 60 mg/kg; outline: as §4

| SMILES | Activity [1] | Activity [2] | Activity [3] | Activity [4] | Activity [5] | Activity [6] | Activity [7] | Activity [8] | Activity [9] | Activity [10] | Activity [11] | Activity [12] | Activity [13] | Activity [14] | Activity [15] | Activity [16] |
| --- | --- | --- | --- | --- | --- | --- | --- | --- | --- | --- | --- | --- | --- | --- | --- | --- |
| C[C@@H]1[C@H](O)[C@@H](C)/C=C/C=C/C=C/C=C/C=C/C=C/C=C/[C@H](O[C@@H]2O[C@H](C)[C@@H](O)[C@H](N)[C@@H]2O)C[C@@H]2O[C@](O)(C[C@@H](O)C[C@@H](O)[C@H](O)CC[C@@H](O)C[C@@H](O)CC(=O)O[C@H]1C)C[C@H](O)[C@H]2C(=O)O [AMPHOTERICIN B] | Active | Active | Active | Active | Active |  |  |  |  |  |  |  |  |  |  |  |
| CC[C@@H]([C@H](C)O)n1ncn(-c2ccc(N3CCN(c4ccc(OC[C@@H]5CO[C@@](Cn6cncn6)(c6ccc(F)cc6F)C5)cc4)CC3)cc2)c1=O [POSACONAZOLE] |  |  |  |  |  | inactive | Active | inactive | Active | Active | inactive | Active | Active | Active | Active | Active |
